Reference: ChEMBL document CHEMBL3244185, “Synthesis and antiprotozoal activity of 2,5-bis(4-guanylphenyl)furans” (J Med Chem, 1977)
The source made the active and inactive calls. The rule behind the calls is not given here.

Key:
[1] = test system: Trypanosoma brucei rhodesiense; assay: Antitrypanosomal activity against Trypanosoma rhodesiense CT infected in ICR/HA Swiss mouse assessed as 30-day increase in survival time at 320 mg/kg relative to control; assay type: functional, organism-based; set-up: dose 320 mg/kg
Procedure, shortened: (§1)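 Mice infected with T. rhodesiense, dosed per mg of compound per kg body weight, five mice per dose level. A cure means survival extended 30 days beyond untreated controls, so at most five cures per dose. Non-curative effects are given as ΔMST, the gain in mean survival time in days versus controls. Toxic deaths are flagged separately.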

Plasmodium berghei [2] = assay: Antimalarial activity against Plasmodium berghei infected in mouse up to 640 mg/kg, sc administered 72 hrs post infection; assay type: functional, organism-based; set-up: dose 640 mg/kg
Procedure, shortened: (§2)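 Antimalarial screen in P. berghei-infected mice, doses in mg/kg. The read-out is the gain in mean survival time of treated animals over untreated controls. Toxicity is recorded at the dose levels tested.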

[3] = test system: Trypanosoma brucei rhodesiense; assay: Antitrypanosomal activity against Trypanosoma rhodesiense CT infected in ICR/HA Swiss mouse assessed as 30-day increase in survival time at 80 mg/kg relative to control; assay type: functional, organism-based; set-up: dose 80 mg/kg; procedure, shortened: as §1
[4] = test system: Trypanosoma brucei rhodesiense; assay: Antitrypanosomal activity against Trypanosoma rhodesiense CT infected in ICR/HA Swiss mouse assessed as 30-day increase in survival time at 640 mg/kg relative to control; assay type: functional, organism-based; set-up: dose 640 mg/kg; procedure, shortened: as §1
[5] = test system: Trypanosoma brucei rhodesiense; assay: Antitrypanosomal activity against Trypanosoma rhodesiense CT infected in ICR/HA Swiss mouse assessed as increase in mean survival time at 2.5 mg/kg; assay type: functional
Procedure, shortened: (§3)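 Mice, five per dosage level, each dosed in mg of compound per kg body weight. ΔMST is the increase in mean survival time of treated over untreated infected controls, in days. A cure is a 30-day survival increase over controls, with at most five cures per dose. Deaths attributed to compound toxicity were scored as toxic deaths.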

[6] = test system: Trypanosoma brucei rhodesiense; assay: Antitrypanosomal activity against Trypanosoma rhodesiense CT infected in ICR/HA Swiss mouse assessed as 30-day increase in survival time at 160 mg/kg relative to control; assay type: functional, organism-based; set-up: dose 160 mg/kg; procedure, shortened: as §1
[7] = test system: Trypanosoma brucei rhodesiense; assay: Antitrypanosomal activity against Trypanosoma rhodesiense CT infected in ICR/HA Swiss mouse assessed as increase in mean survival time at 5 mg/kg; assay type: functional; procedure, shortened: as §3
[8] = test system: Trypanosoma brucei rhodesiense; assay: Antitrypanosomal activity against Trypanosoma rhodesiense CT infected in ICR/HA Swiss mouse assessed as 30-day increase in survival time at 10 mg/kg relative to control; assay type: functional, organism-based; set-up: dose 10 mg/kg; procedure, shortened: as §1
[9] = test system: Trypanosoma brucei rhodesiense; assay: Antitrypanosomal activity against Trypanosoma rhodesiense CT infected in ICR/HA Swiss mouse assessed as 30-day increase in survival time at 5 mg/kg relative to control; assay type: functional, organism-based; set-up: dose 5 mg/kg; procedure, shortened: as §1
[10] = test system: Trypanosoma brucei rhodesiense; assay: Antitrypanosomal activity against Trypanosoma rhodesiense CT infected in ICR/HA Swiss mouse assessed as increase in mean survival time at 0.21 mg/kg; assay type: functional; procedure, shortened: as §3
[11] = test system: Trypanosoma brucei rhodesiense; assay: Antitrypanosomal activity against Trypanosoma rhodesiense CT infected in ICR/HA Swiss mouse assessed as 30-day increase in survival time at 40 mg/kg relative to control; assay type: functional, organism-based; set-up: dose 40 mg/kg; procedure, shortened: as §1
[12] = test system: Trypanosoma brucei rhodesiense; assay: Antitrypanosomal activity against Trypanosoma rhodesiense CT infected in ICR/HA Swiss mouse assessed as 30-day increase in survival time at 20 mg/kg relative to control; assay type: functional, organism-based; set-up: dose 20 mg/kg; procedure, shortened: as §1
Mus musculus [13] = assay: Toxicity in ICR/HA Swiss mouse infected with Trypanosoma rhodesiense CT assessed as mortality at 320 mg/kg; assay type: organism-based; set-up: dose 320 mg/kg; conditions: in vivo; procedure, shortened: as §3
[14] = test system: Trypanosoma brucei rhodesiense; assay: Antitrypanosomal activity against Trypanosoma rhodesiense CT infected in ICR/HA Swiss mouse assessed as increase in mean survival time at 1.25 mg/kg; assay type: functional; procedure, shortened: as §3
Mus musculus [15] = assay: Toxicity in ICR/HA Swiss mouse infected with Trypanosoma rhodesiense CT assessed as mortality at 640 mg/kg; assay type: organism-based; set-up: dose 640 mg/kg; conditions: in vivo; procedure, shortened: as §3
[16] = test system: Trypanosoma brucei rhodesiense; assay: Antitrypanosomal activity against Trypanosoma rhodesiense CT infected in ICR/HA Swiss mouse assessed as 30-day increase in survival time at 2.5 mg/kg relative to control; assay type: functional, organism-based; set-up: dose 2.5 mg/kg; procedure, shortened: as §1
Mus musculus [17] = assay: Toxicity in ICR/HA Swiss mouse infected with Trypanosoma rhodesiense CT assessed as mortality at 160 mg/kg; assay type: organism-based; set-up: dose 160 mg/kg; conditions: in vivo; procedure, shortened: as §3
Mus musculus [18] = assay: Toxicity in ICR/HA Swiss mouse infected with Trypanosoma rhodesiense CT assessed as mortality at 40 mg/kg; assay type: organism-based; set-up: dose 40 mg/kg; conditions: in vivo; procedure, shortened: as §3
Mus musculus [19] = assay: Toxicity in ICR/HA Swiss mouse infected with Trypanosoma rhodesiense CT assessed as mortality at 20 mg/kg; assay type: organism-based; set-up: dose 20 mg/kg; conditions: in vivo; procedure, shortened: as §3
[20] = test system: Trypanosoma brucei rhodesiense; assay: Antitrypanosomal activity against Trypanosoma rhodesiense CT infected in ICR/HA Swiss mouse assessed as increase in mean survival time at 40 mg/kg; assay type: functional; procedure, shortened: as §3
[21] = test system: Trypanosoma brucei rhodesiense; assay: Antitrypanosomal activity against Trypanosoma rhodesiense CT infected in ICR/HA Swiss mouse assessed as increase in mean survival time at 20 mg/kg; assay type: functional; procedure, shortened: as §3
[22] = test system: Trypanosoma brucei rhodesiense; assay: Antitrypanosomal activity against Trypanosoma rhodesiense CT infected in ICR/HA Swiss mouse assessed as increase in mean survival time at 0.42 mg/kg; assay type: functional; procedure, shortened: as §3
[23] = test system: Trypanosoma brucei rhodesiense; assay: Antitrypanosomal activity against Trypanosoma rhodesiense CT infected in ICR/HA Swiss mouse assessed as increase in mean survival time at 0.83 mg/kg; assay type: functional; procedure, shortened: as §3
Plasmodium berghei [24] = assay: Antimalarial activity against Plasmodium berghei infected in mouse assessed as increase in mean survival time at 640 mg/kg, sc administered 72 hrs post infection; assay type: functional; conditions: route subcutaneous
Mus musculus [25] = assay: Toxicity in mouse infected with Plasmodium berghei at 640 mg/kg, sc administered 72 hrs post infection; assay type: organism-based; set-up: dose 640 mg/kg, route subcutaneous; conditions: in vivo; procedure, shortened: as §2
Plasmodium berghei [26] = assay: Antimalarial activity against Plasmodium berghei infected in mouse assessed as increase in mean survival time at 320 mg/kg, sc administered 72 hrs post infection; assay type: functional; conditions: route subcutaneous
[27] = test system: Trypanosoma brucei rhodesiense; assay: Antitrypanosomal activity against Trypanosoma rhodesiense CT infected in ICR/HA Swiss mouse assessed as 30-day increase in survival time at 1.25 mg/kg relative to control; assay type: functional, organism-based; set-up: dose 1.25 mg/kg; procedure, shortened: as §1
[28] = test system: Trypanosoma brucei rhodesiense; assay: Antitrypanosomal activity against Trypanosoma rhodesiense CT infected in ICR/HA Swiss mouse assessed as 30-day increase in survival time at 0.83 mg/kg relative to control; assay type: functional, organism-based; set-up: dose 0.83 mg/kg; procedure, shortened: as §1

Row | SMILES | Activity [1] | Activity (Plasmodium berghei [2]) | Activity [3] | Activity [6] | Activity [8] | Activity [9] | Activity [11] | Activity [12] | further results
1 | CC1CN[C+](c2ccc(-c3ccc(-c4ccc([C+]5NCC(C)N5)cc4)o3)cc2)N1.[Cl-].[Cl-] (stereo unspecified) | Active | inactive | Active | Active | – | – | – | – | Activity [4]: Active; Survival [5]: 0.6 days; Survival [7]: 3.2 days
2 | Cc1c(-c2ccc([C+](N)N)cc2)oc(-c2ccc([C+](N)N)cc2)c1Cl.[Cl-].[Cl-] | Active | inactive | Active | Active | Active | Active | Active | Active | Survival [10]: 2.1 days
3 | N[C+](N)c1ccc(-c2ccc(-c3ccc([C+](N)N)cc3)o2)cc1 | Active | inactive | Active | Active | Active | Active | Active | Active | Activity [4]: Active
4 | Cc1c(-c2ccc([C+]3NCCCN3)cc2)oc(-c2ccc([C+]3NCCCN3)cc2)c1C.[Cl-].[Cl-] | – | inactive | Active | – | Active | – | Active | Active | Activity (Mus musculus [13]): Toxic; Survival [14]: 3.2 days; Activity (Mus musculus [15]): Toxic
5 | N=C(N)c1ccc(/C=C/c2ccc(C(=N)N)cc2O)cc1 | Active | – | Active | Active | Active | Active | Active | Active | Activity [16]: Active; Activity [4]: Active
6 | CN1CCCN[C+]1c1ccc(-c2ccc(-c3ccc([C+]4NCCCN4C)cc3)o2)cc1.[Cl-].[Cl-] | – | inactive | – | – | – | – | – | – | Activity (Mus musculus [17]): Toxic; Activity (Mus musculus [15]): Toxic; Activity (Mus musculus [18]): Toxic; Survival [5]: 0.3 days; Survival [7]: 0.7 days; Activity (Mus musculus [19]): Toxic
7 | CN1CCN[C+]1c1ccc(-c2ccc(-c3ccc([C+]4NCCN4C)cc3)o2)cc1.[Cl-].[Cl-] | – | inactive | Active | – | – | – | – | – | Activity (Mus musculus [13]): Toxic; Activity (Mus musculus [17]): Toxic; Activity (Mus musculus [15]): Toxic; Survival [20]: 5.5 days; Survival [21]: 1.1 days
8 | N[C+](N)c1ccc(-c2oc(-c3ccc([C+](N)N)cc3)c(Cl)c2Cl)cc1.[Cl-].[Cl-] | Active | inactive | Active | Active | Active | – | Active | Active | Survival [22]: 0.4 days; Survival [14]: 2 days; Survival [10]: 0.2 days; Survival [23]: 0.8 days; Survival [5]: 6.2 days
9 | Cc1c(-c2ccc([C+]3NCC(C)N3)cc2)oc(-c2ccc([C+]3NCC(C)N3)cc2)c1C (stereo unspecified) | – | inactive | – | – | – | – | – | – | –
10 | Cc1c(-c2ccc([C+](N)N)cc2)oc(-c2ccc([C+](N)N)cc2)c1C | Active | inactive | Active | Active | Active | Active | Active | Active | –
11 | CCN(CC)CCCN[C+](N)c1ccc(-c2ccc(-c3ccc([C+](N)NCCCN(CC)CC)cc3)o2)cc1 | – | inactive | – | – | – | – | – | – | –
12 | [Cl-].[Cl-].c1cc([C+]2NCCN2)ccc1-c1ccc(-c2ccc([C+]3NCCN3)cc2)o1 | Active | – | Active | Active | – | – | Active | – | Survival (Plasmodium berghei [24]): 5 days
13 | NNC(=O)c1ccc(-c2ccc(-c3ccc(C(=O)NN)cc3)o2)cc1 | – | inactive | – | – | – | – | – | – | –
14 | CN1CCN(C)[C+]1c1ccc(-c2ccc(-c3ccc([C+]4N(C)CCN4C)cc3)o2)cc1.[Cl-].[Cl-] | – | inactive | – | – | – | – | – | – | Activity (Mus musculus [17]): Toxic; Activity (Mus musculus [15]): Toxic; Activity (Mus musculus [18]): Toxic
15 | CN1CCCN(C)[C+]1c1ccc(-c2ccc(-c3ccc([C+]4N(C)CCCN4C)cc3)o2)cc1.[Cl-].[Cl-] | – | inactive | – | – | – | – | – | – | Activity (Mus musculus [17]): Toxic; Activity (Mus musculus [15]): Toxic; Activity (Mus musculus [18]): Toxic
16 | Cl.Cl.c1cc(-c2ccc(-c3ccc(C4=NCCCN4)cc3)o2)ccc1C1=NCCCN1 | – | – | Active | Active | – | – | Active | Active | Activity (Mus musculus [25]): Toxic; Survival (Plasmodium berghei [26]): 12 days
17 | Cc1cc(-c2ccc([C+](N)N)cc2)oc1-c1ccc([C+](N)N)cc1 | Active | inactive | Active | Active | Active | Active | Active | Active | Activity [27]: Active; Activity [16]: Active; Activity [28]: Active
18 | N[C+](N)c1ccc(-c2cc(Cl)c(-c3ccc([C+](N)N)cc3)o2)cc1 | – | inactive | – | – | Active | Active | – | Active | Activity [27]: Active; Activity [16]: Active
19 | Cc1c(-c2ccc([C+]3NCCN3)cc2)oc(-c2ccc([C+]3NCCN3)cc2)c1C.[Cl-].[Cl-] | Active | inactive | Active | Active | – | – | Active | Active | Survival [14]: 1.8 days; Activity [4]: Active; Survival [5]: 18 days
20 | N=C(N)c1ccc(OCCCCCOc2ccc(C(=N)N)cc2)cc1 | Active | – | Active | Active | Active | Active | Active | Active | Activity [4]: Active
21 | N=C(N)c1ccc(/C=C/c2ccc(C(=N)N)cc2)cc1 | Active | – | Active | Active | Active | Active | Active | Active | Activity [16]: Active; Activity [4]: Active
